Test results: ChEMBL document CHEMBL1129609, “Synthesis and antiviral activity evaluation of some new aminoadamantane derivatives. 2” (1996)
Values after ≈ are worked out from the molar mass of the structure shown.

Assays:
[1] = tested on: Human immunodeficiency virus 1; assay: Antiviral activity against HIV-1 virus infected CEM cell lines.; format: functional, CCRF-CEM
MDCK [2] = assay: Antiviral activity tested against influenza A,H1N1 virus infected MDCK cell lines.; format: functional; conditions: Canis lupus familiaris
Human alphaherpesvirus 3 [3] = assay: Antiviral activity against TK-VZV virus infected HEL cell lines.; format: functional
How it was run: (§1)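 Vero (African green monkey kidney), HeLa (human epithelial) or HEL (human embryonic lung) cell monolayers infected with the virus. Readout is the minimum inhibitory concentration that reduces virus-induced cytopathicity by 50%. Values are averages of at least two separate experiments.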

Human alphaherpesvirus 3 [4] = assay: Antiviral activity against TK+VZV virus infected HEL cell lines.; format: functional; how it was run: as §1
[5] = tested on: Vesicular stomatitis virus; assay: Antiviral activity against vesicular stomatitis virus infected HeLa cell lines.; format: functional; how it was run: as §1
Coxsackievirus B4 [6] = assay: Antiviral activity against Coxsackie B4 virus infected HeLa cell lines.; format: functional; conditions: Enterovirus B; how it was run: as §1
Vero = assay: Effects on cell morphology of Vero cell lines.; format: functional; conditions: Chlorocebus sabaeus
How it was run: (§2)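 HeLa (human epithelial) or Vero (African green monkey kidney) cells were examined under the microscope for changes in normal morphology. The value is the minimum concentration causing a detectable alteration, averaged from at least two separate experiments.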

Human respirovirus 3 = assay: Antiviral activity against parainfluenza 3 virus infected Vero cell lines.; format: functional; how it was run: as §1
Sindbis virus = assay: Antiviral activity against sindbis virus infected Vero cell lines.; format: functional; how it was run: as §1
Coxsackievirus B4 [7] = assay: Antiviral activity against Coxsackie B4 virus infected vero cell lines.; format: functional; conditions: Enterovirus B; how it was run: as §1
HEL = assay: Inhibition of HEL cell proliferation.; format: functional; conditions: Homo sapiens
How it was run: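 Human embryonic lung fibroblasts were used for the proliferation assay. The value is the concentration that reduces cell proliferation by 50%, averaged from at least two separate experiments.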

Human betaherpesvirus 5 = assay: Antiviral activity against HCMV virus infected HEL cell lines.; format: functional; how it was run: as §1
MDCK [8] = assay: Antiviral activity of compound was tested against morphology virus infec+ted MDCK cell lines.; format: functional; conditions: Canis lupus familiaris
Vaccinia virus = assay: Antiviral activity against vaccinia virus infected HEF cell lines.; format: functional; conditions: Orthopoxvirus vaccinia
How it was run: (§3)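 Human embryonic fibroblasts, from embryonic lung or embryonic skin-muscle, infected with the virus. Endpoint is the minimum inhibitory concentration that reduces virus-induced cytopathicity by 50%. Values are averages of at least two separate experiments.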

[9] = Antiviral activity against influenza A,H2N2 virus infected MDCK cell lines.; format: functional
CCRF-CEM = assay: Cytotoxicity against CEM cell lines.; format: functional; conditions: Homo sapiens
Human alphaherpesvirus 1 [10] = assay: Antiviral activity against HSV-1 virus infected HEF cell lines.; format: functional; how it was run: as §3
Semliki Forest virus = assay: Antiviral activity against Semliki forest virus infected Vero cell lines.; format: functional; how it was run: as §1
[11] = tested on: Human immunodeficiency virus 2; assay: Antiviral activity against HIV-2 virus infected CEM cell lines.; format: functional, CCRF-CEM
[12] = tested on: Vesicular stomatitis virus; assay: Antiviral activity against vesicular stomatitis virus infected HEF cell lines.; format: functional; how it was run: as §3
HeLa = assay: Effects on cell morphology of HeLa cell lines.; format: functional; conditions: Homo sapiens; how it was run: as §2
HEF = assay: Effects on cell morphology of HEF cell lines.; format: functional; conditions: Homo sapiens
How it was run: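 Human embryonic skin-muscle fibroblasts were examined under the microscope for changes in normal cell morphology. The value is the minimum concentration causing a microscopically detectable alteration, averaged from at least two separate experiments.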

Influenza B virus = assay: Antiviral activity against influenza B virus infected MDCK cell lines.; format: functional
[13] = tested on: Mammalian orthoreovirus 1; assay: Antiviral activity against Reo 1 virus infected vero cell lines.; format: functional; how it was run: as §1
Human alphaherpesvirus 1 [14] = assay: Antiviral activity against TK-HSV-1 virus infected HEF cell lines.; format: functional; how it was run: as §3
Human alphaherpesvirus 2 = assay: Antiviral activity against HSV-2 virus infected HEF cell lines.; format: functional; how it was run: as §3
Enterovirus C = assay: Antiviral activity against polio 1 virus infected HeLa cell lines.; format: functional; how it was run: as §1
[15] = Antiviral activity against influenza A,H3N2 virus infected MDCK cell lines.; format: functional

Compound | MIC50 [1] [µg/mL] | MIC50 (MDCK [2]) [µg/mL] | MIC50 (Human alphaherpesvirus 3 [3]) [µg/mL] | MIC50 (Human alphaherpesvirus 3 [4]) [µg/mL] | MIC50 [5] [µg/mL] | MIC50 (Coxsackievirus B4 [6]) [µg/mL] | MIC50 (Vero) [µg/mL] | MIC50 (Human respirovirus 3) [µg/mL] | MIC50 (Sindbis virus) [µg/mL] | MIC50 (Coxsackievirus B4 [7]) [µg/mL] | MIC50 (HEL) [µg/mL] | MIC50 (Human betaherpesvirus 5) [µg/mL] | MIC50 (MDCK [8]) [µg/mL] | MIC50 (Vaccinia virus) [µg/mL] | MIC50 [9] [µg/mL] | MIC50 (CCRF-CEM) [µg/mL] | MIC50 (Human alphaherpesvirus 1 [10]) [µg/mL] | MIC50 (Semliki Forest virus) [µg/mL] | MIC50 [11] [µg/mL] | MIC50 [12] [µg/mL] | other results
CCCCN1CCCC1C12CC3CC(CC(C3)C1)C2 (centres undefined) | > 40 | 4 (≈ 15.3 µM) | > 20 | > 50 | > 100 | > 100 | > 200 | > 100 | > 100 | > 100 | > 50 | > 50 | 250 (≈ 956 µM) | > 40 | 44.5 (≈ 170 µM) | 74 (≈ 283 µM) | > 40 | > 100 | > 40 | > 40 | MIC50 (HeLa): 200 µg/mL (≈ 765 µM); MIC50 (HEF): 100 µg/mL (≈ 382 µM); MIC50 (Influenza B virus): > 80 µg/mL; MIC50 [13]: > 100 µg/mL; MIC50 (Human alphaherpesvirus 1 [14]): > 40 µg/mL; MIC50 (Human alphaherpesvirus 2): > 40 µg/mL; MIC50 (Enterovirus C): > 100 µg/mL; MIC50 [15]: > 100 µg/mL
C1CCC2(C1)CCCN2CC12CC3CC(CC(C3)C1)C2 | > 40 | > 150 | 20 (≈ 73.1 µM) | 32 (≈ 117 µM) | > 100 | > 100 | > 400 | > 100 | > 100 | > 100 | > 50 | > 50 | > 250 | > 40 | > 60 | 59 (≈ 216 µM) | > 40 | > 100 | > 40 | > 100 | MIC50 (HeLa): 200 µg/mL (≈ 731 µM); MIC50 (HEF): 100 µg/mL (≈ 366 µM); MIC50 (Influenza B virus): > 100 µg/mL; MIC50 [13]: > 100 µg/mL; MIC50 (Human alphaherpesvirus 1 [14]): > 40 µg/mL; MIC50 (Human alphaherpesvirus 2): > 40 µg/mL; MIC50 (Enterovirus C): > 100 µg/mL; MIC50 [15]: > 47 µg/mL
C1CCC2(CC1)CCCN2CC12CC3CC(CC(C3)C1)C2 | > 20 | > 150 | 20 (≈ 69.6 µM) | 30 (≈ 104 µM) | 100 (≈ 348 µM) | > 100 | > 200 | > 100 | > 100 | > 100 | > 50 | > 50 | > 250 | > 40 | > 100 | 33 (≈ 115 µM) | > 40 | > 100 | > 20 | > 40 | MIC50 (HeLa): 200 µg/mL (≈ 696 µM); MIC50 (HEF): 100 µg/mL (≈ 348 µM); MIC50 (Influenza B virus): > 100 µg/mL; MIC50 [13]: > 100 µg/mL; MIC50 (Human alphaherpesvirus 1 [14]): > 40 µg/mL; MIC50 (Human alphaherpesvirus 2): > 40 µg/mL; MIC50 (Enterovirus C): > 100 µg/mL; MIC50 [15]: > 100 µg/mL
